Reference: ChEMBL document CHEMBL1155469, “Peptide nucleic acids conjugated to short basic peptides show improved pharmacokinetics and antisense activity in adipose tissue” (J Med Chem, 2010)
Active and inactive are the calls of the source. No cut-off for these calls is given here.

Legend:
Mus musculus [1] = experiment: Toxicity in Balb/C mouse assessed as change in serum AST levels at 40 mg/kg, ip administered thrice a week for 2 weeks measured 48 hrs after last dose; assay type: organism-based; parameters: dose 40 mg/kg, route intraperitoneal; conditions: in vivo
Procedure, shortened: (§1)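 Male Balb/c mice, 6–8 wk, n=4/group, received compound i.p. in PBS (10 ul/g) 3x/wk for 2 wk. Body weight was monitored throughout. At 48 h after the last dose, mice were anesthetized with isoflurane and bled by cardiac puncture. Serum AST, ALT, BUN, bilirubin, glucose and triglycerides were compared with the saline group. ALT rise below 2x normal was counted as absent.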

Mus musculus [2] = experiment: Toxicity in Balb/C mouse assessed as change in serum triglyceride levels at 40 mg/kg, ip administered thrice a week for 2 weeks measured 48 hrs after last dose; assay type: organism-based; parameters: dose 40 mg/kg, route intraperitoneal; conditions: in vivo; procedure, shortened: as §1
Mus musculus [3] = experiment: Toxicity in Balb/C mouse assessed as change in blood urea nitrogen levels at 40 mg/kg, ip administered thrice a week for 2 weeks measured 48 hrs after last dose; assay type: organism-based; parameters: dose 40 mg/kg, route intraperitoneal; conditions: in vivo; procedure, shortened: as §1
Mus musculus [4] = experiment: Inhibition of PTEN expression in Balb/C mouse kidney at 40 mg/kg, ip administered thrice a week for 2 weeks measured 48 hrs after last dose by Western blot analysis; assay type: functional, organism-based; parameters: dose 40 mg/kg
Procedure, shortened: (§2)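 Male Balb/c mice, 6–8 wk, n=4/group, dosed i.p. in PBS 3x/wk for 2 wk and killed 48 h after the last dose. Tissue was homogenized in RIPA buffer with protease inhibitors, and protein was measured by Lowry assay. Lysates were run on 10% PAGE and blotted to PVDF. Blots were probed with rabbit anti-PTEN (1:1000) and HRP anti-rabbit (1:2500), with ECL detection.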

Mus musculus [5] = experiment: Toxicity in Balb/C mouse assessed as change in serum bilirubin levels at 40 mg/kg, ip administered thrice a week for 2 weeks measured 48 hrs after last dose; assay type: organism-based; parameters: dose 40 mg/kg, route intraperitoneal; conditions: in vivo; procedure, shortened: as §1
Mus musculus [6] = experiment: Toxicity in Balb/C mouse assessed as change in body weight at 40 mg/kg, ip administered thrice a week for 2 weeks measured 48 hrs after last dose; assay type: organism-based; parameters: dose 40 mg/kg, route intraperitoneal; conditions: in vivo; procedure, shortened: as §1
BCL1 [7] = experiment: Inhibition of PTEN expression in mouse BCL1 cells after 62 hrs by Western blotting; assay type: functional, cell-based; conditions: BCL1, 62 h
Procedure, shortened: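 BCL1 cells were grown in DMEM with 10% FBS at 37 °C, 5% CO2. Compound was delivered to 2×10^6 cells by electroporation (200 V, 1000 uF, 13 ohms), and cells were harvested 62 h later. Western blot of RIPA lysates used rabbit anti-PTEN and anti-CD40 (1:1000) with HRP secondary and ECL detection. PTEN was normalized to CD40. n=3, mean ± SD.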

Mus musculus [8] = experiment: Toxicity in Balb/C mouse assessed as change in serum ALT levels at 40 mg/kg, ip administered thrice a week for 2 weeks measured 48 hrs after last dose; assay type: organism-based; parameters: dose 40 mg/kg, route intraperitoneal; conditions: in vivo; procedure, shortened: as §1
Mus musculus [9] = experiment: Inhibition of PTEN expression in Balb/C mouse liver at 40 mg/kg, ip administered thrice a week for 2 weeks measured 48 hrs after last dose by Western blot analysis; assay type: functional, organism-based; parameters: dose 40 mg/kg; procedure, shortened: as §2
Mus musculus [10] = experiment: Toxicity in Balb/C mouse assessed as change in serum glucose levels at 40 mg/kg, ip administered thrice a week for 2 weeks measured 48 hrs after last dose; assay type: organism-based; parameters: dose 40 mg/kg, route intraperitoneal; conditions: in vivo; procedure, shortened: as §1
BCL1 [11] = experiment: Inhibition of CD40 protein expression in mouse BCL1 cells after 62 hrs by Western blotting; assay type: functional, cell-based; conditions: BCL1, 62 h
Mus musculus [12] = experiment: Inhibition of IR expression in Balb/C mouse kidney assessed as upregulation of IR-A transcript at 6.0 umol/kg, ip administered thrice a week for 2 weeks measured 48 hrs after last dose […]; assay type: functional, organism-based
Procedure, shortened: (§3)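 Male Balb/c mice, n=4 per group, dosed i.p. in PBS and sacrificed 48 h after last dose. Liver, kidney and adipose tissue homogenised at once in 4 M guanidine isothiocyanate, 25 mM EDTA, 50 mM Tris-HCl pH 6. RNA purified on columns and run by fluorescence-based quantitative RT-PCR. Target transcript levels normalised to cyclophilin A and expressed relative to saline-treated controls.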

Mus musculus [13] = experiment: Acute toxicity in Balb/C mouse assessed as change in spleen weight at 1.5 to 6.0 umol/kg, ip administered thrice a week for 2 weeks measured 48 hrs after last dose; assay type: organism-based; conditions: in vivo
Procedure, shortened: (§4)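 Male Balb/c mice aged 6–8 weeks, n=4 per group, dosed i.p. with compound suspended in PBS and filter sterilized, 10 ul/g body weight. Body weight tracked throughout the live phase. Under isoflurane anaesthesia, terminal cardiac-puncture bleed; serum taken for transaminases and other chemistries. Sacrifice by cervical dislocation 48 h after last dose, with liver and spleen weighed at necropsy. Kidneys examined by histopathology.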

Mus musculus [14] = experiment: Inhibition of IR expression in Balb/C mouse kidney assessed as upregulation of IR-A transcript at 1.5 umol/kg, ip administered thrice a week for 2 weeks measured 48 hrs after last dose […]; assay type: functional, organism-based; procedure, shortened: as §3
Mus musculus [15] = experiment: Inhibition of IR expression in Balb/C mouse kidney assessed as reduction in IR-B transcript at 1.5 umol/kg, ip administered thrice a week for 2 weeks measured 48 hrs after last dose […]; assay type: functional, organism-based; procedure, shortened: as §3
Mus musculus [16] = experiment: Inhibition of IR expression in Balb/C mouse liver assessed as reduction in IR-B transcript at 6.0 umol/kg, ip administered thrice a week for 2 weeks measured 48 hrs after last dose […]; assay type: functional, organism-based; procedure, shortened: as §3
Mus musculus [17] = experiment: Inhibition of IR expression in Balb/C mouse adipose tissue assessed as upregulation of IR-A transcript at 6.0 umol/kg, ip administered thrice a week for 2 weeks measured 48 hrs after last dose by […]; assay type: functional; procedure, shortened: as §3
Mus musculus [18] = experiment: Acute toxicity in Balb/C mouse assessed as reduction in body weight at 1.5 to 6.0 umol/kg, ip administered thrice a week for 2 weeks measured 48 hrs after last dose; assay type: organism-based; conditions: in vivo; procedure, shortened: as §4
Mus musculus [19] = experiment: Inhibition of IR expression in Balb/C mouse kidney assessed as reduction in IR-B transcript at 6.0 umol/kg, ip administered thrice a week for 2 weeks measured 48 hrs after last dose […]; assay type: functional, organism-based; procedure, shortened: as §3
Mus musculus [20] = experiment: Acute toxicity in Balb/C mouse assessed as change in liver weight at 1.5 to 6.0 umol/kg, ip administered thrice a week for 2 weeks measured 48 hrs after last dose; assay type: organism-based; conditions: in vivo; procedure, shortened: as §4
Mus musculus [21] = experiment: Acute toxicity in Balb/C mouse assessed as change in plasma chemistry at 1.5 to 6.0 umol/kg, ip administered thrice a week for 2 weeks measured 48 hrs after last dose; assay type: organism-based; conditions: in vivo; procedure, shortened: as §4
Mus musculus [22] = experiment: Inhibition of IR expression in Balb/C mouse adipose tissue assessed as reduction in IR-B transcript at 6.0 umol/kg, ip administered thrice a week for 2 weeks measured 48 hrs after last dose […]; assay type: functional; procedure, shortened: as §3
Mus musculus [23] = experiment: Inhibition of IR expression in Balb/C mouse liver assessed as upregulation of IR-A transcript at 6.0 umol/kg, ip administered thrice a week for 2 weeks measured 48 hrs after last dose by quantitative RT-PCR analysis
Mus musculus [24] = experiment: Inhibition of IR expression in Balb/C mouse liver assessed as upregulation of IR-A transcript at 1.5 umol/kg, ip administered thrice a week for 2 weeks measured 48 hrs after last dose by quantitative RT-PCR analysis

COCCO[C@@H]1[C@H](OP(=O)(S)OC[C@H]2O[C@@H](n3cc(C)c(=O)[nH]c3=O)C[C@@H]2OP(=O)(S)OC[C@H]2O[C@@H](n3ccc(N)nc3=O)[C@H](OCCOC)[C@@H]2OP(=O)(S)OC[C@H]2O[C@@H](n3cnc4c(N)ncnc43)[C@H](OCCOC)[C@@H]2OP(=O)(S)OC[C@H]2O[C@@H](n3cnc4c(=O)[nH]c(N)nc43)[C@H](OCCOC)[C@@H]2OP(=O)(S)OC[C@H]2O[C@@H](n3ccc(N)nc3=O)[C@H](OCCOC)[C@@H]2OP(=O)(S)OC[C@H]2O[C@@H](n3cnc4c(N)ncnc43)[C@H](OCCOC)[C@@H]2OP(=O)(S)OC[C@H]2O[C@@H](n3ccc(N)nc3=O)[C@H](OCCOC)[C@@H]2OP(=O)(S)OC[C@H]2O[C@@H](n3cnc4c(N)ncnc43)[C@H](OCCOC)[C@@H]2OP(=O)(S)OC[C@H]2O[C@@H](n3cc(C)c(=O)[nH]c3=O)C[C@@H]2OP(=O)(S)OC[C@H]2O[C@@H](n3ccc(N)nc3=O)[C@H](OCCOC)[C@@H]2OP(=O)(S)OC[C@H]2O[C@@H](n3cc(C)c(=O)[nH]c3=O)C[C@@H]2OP(=O)(S)OC[C@H]2O[C@@H](n3cnc4c(N)ncnc43)[C@H](OCCOC)[C@@H]2OP(=O)(S)OC[C@H]2O[C@@H](n3ccc(N)nc3=O)[C@H](OCCOC)[C@@H]2OP(=O)(S)OC[C@H]2O[C@@H](n3cnc4c(N)ncnc43)[C@H](OCCOC)[C@@H]2OP(=O)(S)OC[C@H]2O[C@@H](n3cnc4c(N)ncnc43)[C@H](OCCOC)[C@@H]2OP(=O)(S)OC[C@H]2O[C@@H](n3cnc4c(=O)[nH]c(N)nc43)[C@H](OCCOC)[C@@H]2OP(=O)(S)OC[C@H]2O[C@@H](n3cnc4c(N)ncnc43)[C@H](OCCOC)[C@@H]2OP(=O)(S)OC[C@H]2O[C@@H](n3cnc4c(N)ncnc43)[C@H](OCCOC)[C@@H]2OP(=O)(S)OC[C@H]2O[C@@H](n3cnc4c(N)ncnc43)[C@H](OCCOC)[C@@H]2O)[C@@H](CO)O[C@H]1n1ccc(N)nc1=O (some centres undefined)
Activity (Mus musculus [1]): Non-toxic | Activity (Mus musculus [2]): Non-toxic | Activity (Mus musculus [3]): Non-toxic | inhibition (Mus musculus [4]): inactive | Activity (Mus musculus [5]): Non-toxic | Activity (Mus musculus [6]): Non-toxic | IC50 (BCL1 [7]): 1000 nM | Activity (Mus musculus [8]): Non-toxic | inhibition (Mus musculus [9]): inactive | Activity (Mus musculus [10]): Non-toxic

Cc1cn(CC(=O)N(CCNC(=O)CN(CCNC(=O)CN(CCNC(=O)CN(CCNC(=O)CN(CCNC(=O)CN(CCNC(=O)CN(CCNC(=O)CN(CCNC(=O)CN(CCNC(=O)CN(CCNC(=O)CN(CCNC(=O)CN(CCN)C(=O)Cn2ccc(N)nc2=O)C(=O)Cn2cnc3c(N)ncnc32)C(=O)Cn2ccc(N)nc2=O)C(=O)Cn2cnc3c(N)ncnc32)C(=O)Cn2cnc3c(=O)[nH]c(N)nc32)C(=O)Cn2cnc3c(N)ncnc32)C(=O)Cn2cc(C)c(=O)[nH]c2=O)C(=O)Cn2cnc3c(=O)[nH]c(N)nc32)C(=O)Cn2cnc3c(N)ncnc32)C(=O)Cn2ccc(N)nc2=O)C(=O)Cn2cnc3c(N)ncnc32)CC(=O)NCCN(CC(=O)NCCN(CC(=O)NCCN(CC(=O)N[C@@H](CCCCN)C(N)=O)C(=O)Cn2cnc3c(=O)[nH]c(N)nc32)C(=O)Cn2cnc3c(N)ncnc32)C(=O)Cn2cc(C)c(=O)[nH]c2=O)c(=O)[nH]c1=O
IC50 (BCL1 [11]): 900 nM

COCCO[C@@H]1[C@H](OP(=O)(S)OC[C@H]2O[C@@H](n3cnc4c(N)ncnc43)[C@H](OCCOC)[C@@H]2O)[C@@H](COP(=O)(S)O[C@H]2[C@@H](OCCOC)[C@H](n3ccc(N)nc3=O)O[C@@H]2COP(=O)(S)O[C@H]2[C@@H](OCCOC)[C@H](n3cnc4c(N)ncnc43)O[C@@H]2COP(=O)(S)O[C@H]2[C@@H](OCCOC)[C@H](n3ccc(N)nc3=O)O[C@@H]2COP(=O)(S)O[C@H]2[C@@H](OCCOC)[C@H](n3cnc4c(=O)[nH]c(N)nc43)O[C@@H]2COP(=O)(S)O[C@H]2[C@@H](OCCOC)[C@H](n3cnc4c(=O)[nH]c(N)nc43)O[C@@H]2COP(=O)(S)O[C@H]2[C@@H](OCCOC)[C@H](n3ccc(N)nc3=O)O[C@@H]2COP(=O)(S)O[C@H]2C[C@H](n3cc(C)c(=O)[nH]c3=O)O[C@@H]2COP(=O)(S)O[C@H]2[C@@H](OCCOC)[C@H](n3ccc(N)nc3=O)O[C@@H]2COP(=O)(S)O[C@H]2[C@@H](OCCOC)[C@H](n3ccc(N)nc3=O)O[C@@H]2COP(=O)(S)O[C@H]2C[C@H](n3cc(C)c(=O)[nH]c3=O)O[C@@H]2COP(=O)(S)O[C@H]2[C@@H](OCCOC)[C@H](n3cnc4c(=O)[nH]c(N)nc43)O[C@@H]2COP(=O)(S)O[C@H]2C[C@H](n3cc(C)c(=O)[nH]c3=O)O[C@@H]2COP(=O)(S)O[C@H]2[C@@H](OCCOC)[C@H](n3ccc(N)nc3=O)O[C@@H]2COP(=O)(S)O[C@H]2[C@@H](OCCOC)[C@H](n3cnc4c(N)ncnc43)O[C@@H]2COP(=O)(S)O[C@H]2C[C@H](n3cc(C)c(=O)[nH]c3=O)O[C@@H]2COP(=O)(S)O[C@H]2[C@@H](OCCOC)[C@H](n3ccc(N)nc3=O)O[C@@H]2COP(=O)(S)O[C@H]2[C@@H](OCCOC)[C@H](n3ccc(N)nc3=O)O[C@@H]2COP(=O)(S)O[C@H]2[C@@H](OCCOC)[C@H](n3cnc4c(N)ncnc43)O[C@@H]2CO)O[C@H]1n1ccc(N)nc1=O (some centres undefined)
Activity (Mus musculus [12]): Active | Activity (Mus musculus [13]): Non-toxic | Activity (Mus musculus [14]): Active | Activity (Mus musculus [15]): inactive | Activity (Mus musculus [16]): Active | Activity (Mus musculus [17]): Active | Activity (Mus musculus [18]): Non-toxic | Activity (Mus musculus [19]): inactive | Activity (Mus musculus [20]): Non-toxic | Activity (Mus musculus [21]): Non-toxic | Activity (Mus musculus [22]): Active | Activity (Mus musculus [23]): Active | Activity (Mus musculus [24]): Active
